A short description of the data set: Toxicity liver stage against HepG2, at 10uM. Details: test concentration 10 uM, cell line HepG2-A16-CD81EGFP. In kind it is cell-based. As to conditions: human, HepG2-A16-CD81EGFP cells; read-out: INHIBITION
The essentials:
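Uninfected HepG2-A16-CD81EGFP cells, 3 × 10^3 per well, 1536-well, plated on prespotted compound at 10 μM final, parasite-free screening media added to match infected plates; puromycin 10 μM positive, DMSO 0.5% negative; run in parallel with 48 h PbLuc assay at 37 °C, 5% CO2; viability by CellTiter-Glo luminescence, normalized to controls.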
For the compound `Cc1cccc(-c2noc([C@@H]3C[C@@H](O)CN3C3CCOCC3)n2)c1`, the cytotoxicity at 10 µM was determined as 4.9%.

In the case of `CC(C)c1ccc(-n2ncc(C(=O)NCC3COC(C)(C)O3)c2N)cc1` (stereo unspecified), the cytotoxicity at 10 µM is -0.726%.

Regarding `COCC(=O)N1CCC(=O)N(C2CCCC2)Cc2ccccc21`, the cytotoxicity at 10 µM is -5.2%.

Regarding `O=C(Nc1ccccn1)C1(n2cnnn2)CCCCC1`, the cytotoxicity at 10 µM is -7.03%.

`O=C(CNC(=O)N1CCN(c2cccc(Cl)c2)CC1)Nc1ccccn1`: the cytotoxicity at 10 µM was -0.74%.

Regarding `NC(=O)Cn1c(CO)cnc1SCC(=O)NCc1ccccc1Cl`, the cytotoxicity at 10 µM was -4.24%.

Turning to `CCNC(=O)N1CCN(c2nc3ccccc3n2C)CC1`, the cytotoxicity at 10 µM amounted to 0.739%.

Take `O=C1CCC2(CCCN(C(=O)Cc3ccccn3)C2)N1` (stereo unspecified): the cytotoxicity at 10 µM was 4%.

With `COCCNC(=O)Cn1c(-c2ccc(F)cc2)nc(C)c(CCO)c1=O`, the cytotoxicity at 10 µM is -15%.

For the compound `O=C1CC(c2ccncc2)c2c(c(C(=O)O)cn2-c2ccc(F)cc2)N1` (stereo unspecified), the cytotoxicity at 10 µM stood at 10.1%.

On to `CCN(CC)C(=O)c1nnc2ccc(N3CCOCC3)cc2n1`, for which the cytotoxicity at 10 µM came out at 5.37%.

In the case of `Cc1ncc(C(=O)N2CC(C(=O)N3CCOCC3)C2)c(C)n1`, the cytotoxicity at 10 µM turned out to be 3.54%.

`Cn1nc(Cl)cc1C(=O)N1CCC(C(=O)c2nc3ccccc3s2)CC1`: the cytotoxicity at 10 µM was determined as 3.34%.

On to `O=C(c1cc[nH]n1)N1CCCC1c1cc(Nc2ccccn2)n[nH]1` (stereo unspecified), for which the cytotoxicity at 10 µM was -13.8%.

As for `Cc1cnc(N)c(C(=O)C2CCN(C(=O)c3cnc(C)cn3)CC2)c1`, the cytotoxicity at 10 µM was -19.7%.

As for `Cc1ccc(=O)n(CC2(O)CCN(Cc3cccs3)CC2)n1`, the cytotoxicity at 10 µM is -5.72%.

Consider `CNC(=O)c1ccc(C2CN(C(=O)c3c[nH]nc3C)CCO2)nc1` (stereo unspecified), for which the cytotoxicity at 10 µM is -19.3%.

In the case of `CC(C)(CNC(=O)Nc1ccc(S(=O)(=O)C(F)F)cc1)N1CCOCC1`, the cytotoxicity at 10 µM amounted to 4.44%.

Turning to `N#Cc1cc(F)ccc1NCc1ccc(Cn2cncn2)cc1`, the cytotoxicity at 10 µM came to 8.75%.

With `CCN(CC)S(=O)(=O)NCC(O)c1c(Cl)cccc1Cl` (stereo unspecified), the cytotoxicity at 10 µM was 8.66%.

With `CCN(CC)C(=O)C1(NCc2nc(C)c(C)o2)CCCCC1`, the cytotoxicity at 10 µM is 2.5%.

For `O=C(NC1(C(=O)O)CCCCC1)C1Cc2ccccc2O1` (stereo unspecified), the cytotoxicity at 10 µM is 10.9%.

With `CC1COCCN1C(=O)COc1cccc(Oc2ccccn2)c1` (stereo unspecified), the cytotoxicity at 10 µM is -5.15%.

For `CN(C1CCCCC1)S(=O)(=O)NCC1Cc2ccccc2O1` (stereo unspecified), the cytotoxicity at 10 µM was determined as 4.19%.

As for `CSc1ncccc1C(=O)NC(C)c1cccc(N2CCOC2=O)c1` (stereo unspecified), the cytotoxicity at 10 µM is -9.05%.

As to `CC(C)n1cnnc1CNC(=O)c1cnn(-c2ccccc2)c1`, the cytotoxicity at 10 µM came to 11.9%.

For `CCN(CC)C1CCN(C(=O)NCc2cccc(-n3ccnc3)c2)C1` (stereo unspecified), the cytotoxicity at 10 µM is -4.45%.

Consider `Cn1cc(C(=O)CC2CCCN2C(=O)c2ccn3ccnc3c2)cn1` (stereo unspecified), for which the cytotoxicity at 10 µM is -5.81%.

As for `CC(NC(=O)c1ccnc(C2CC2)n1)C1(N2CCOCC2)CCCC1` (stereo unspecified), the cytotoxicity at 10 µM was 4.21%.

`CCOc1ccccc1C(CC(=O)O)NC(C)=O` (stereo unspecified): the cytotoxicity at 10 µM was -4.19%.

Consider `CC(C)Cc1ccc(S(=O)(=O)NCCCN2CCNC(=O)C2)cc1`, for which the cytotoxicity at 10 µM is -4.36%.

Turning to `O=C(NCc1ccccn1)Nc1ccc2[nH]nnc2c1`, the cytotoxicity at 10 µM was 6.77%.

In the case of `CC(C)(C)CN(CCC#N)C(=O)Cc1ccc(-n2cnnn2)cc1`, the cytotoxicity at 10 µM is 1.18%.

On to `CC(C)OCCCNC(=O)N(C)C(C)c1ccc(-n2cncn2)cc1` (stereo unspecified), for which the cytotoxicity at 10 µM stood at 4.08%.

For `Cc1sc(CNS(N)(=O)=O)nc1-c1ccc(Cl)cc1`, the cytotoxicity at 10 µM was -7.45%.

For the compound `CS(=O)(=O)N1CCC(Nc2ccnc3ccc(Cl)cc23)CC1`, the cytotoxicity at 10 µM is 54.3%.

Regarding `COc1cc2ccn(CCS(C)(=O)=O)c(=O)c2cc1F`, the cytotoxicity at 10 µM turned out to be 18.5%.

Take `O=C(O)c1ccc(F)c(S(=O)(=O)Nc2c(F)cccc2-n2cccn2)c1`: the cytotoxicity at 10 µM was -5.59%.

As for `NC(=O)C1CCN(C(=O)NCc2ccccc2Cn2cncn2)CC1`, the cytotoxicity at 10 µM was found to be 3.98%.

For the compound `O=C(c1cccnc1)N1CCC2(CC1)CCN(Cc1ccccn1)C2=O`, the cytotoxicity at 10 µM was found to be 2.78%.

In the case of `CC(C)c1nnc(CN2CCC3(CC2)Nc2ccccc2NC3=O)o1`, the cytotoxicity at 10 µM is -1.48%.

Consider `CCCN1CC2(CCN(C)CC2)CC1C(=O)NCCn1cccn1` (stereo unspecified), for which the cytotoxicity at 10 µM was -5.46%.

For `Cc1ccccc1-n1cc(CNc2ncnc3c2CCNCC3)cn1`, the cytotoxicity at 10 µM is 1.25%.

For `CCSCC(C)NCc1cn2ccccc2n1` (stereo unspecified), the cytotoxicity at 10 µM is -7.38%.

On to `Cc1ccc(NC2CCCN(Cc3ccc(Cl)cc3)C2)nn1` (stereo unspecified), for which the cytotoxicity at 10 µM was -5.98%.

As to `CC(C)C(O)C(=O)N1CCC2(CC1)c1nc[nH]c1CCN2S(C)(=O)=O` (stereo unspecified), the cytotoxicity at 10 µM is -0.232%.

In the case of `Cc1ccccc1CN1CCN(C(=O)CN2CCOC2=O)CC1`, the cytotoxicity at 10 µM was -8.03%.

On to `CC(C)[C@@H](N)C(=O)NCc1cccnc1N1CCc2ccccc2C1`, for which the cytotoxicity at 10 µM was 11%.

Consider `COc1ccc(F)c(F)c1CN1CCN(CC(C)C)C(=O)C1C` (stereo unspecified), for which the cytotoxicity at 10 µM was -6.29%.

Turning to `CN(C)c1ccccc1C(=O)N1C[C@@H](CN2CCOCC2)[C@@H](CO)C1`, the cytotoxicity at 10 µM is -4.09%.

Regarding `Cc1nnc(NC(=O)NCc2ccoc2)s1`, the cytotoxicity at 10 µM was -1.36%.

Consider `CC(C)c1n[nH]c(C2CN(C(=O)c3cc(C4CC4)[nH]n3)CCO2)n1` (stereo unspecified), for which the cytotoxicity at 10 µM was -5.95%.

`Cc1noc(C)c1C(=O)NCC(c1cccc(F)c1)N(C)C` (stereo unspecified): the cytotoxicity at 10 µM is -13.1%.

As to `CCOc1ncccc1C(=O)N1CCCC1c1c(C)nn(C)c1Cl` (stereo unspecified), the cytotoxicity at 10 µM turned out to be 0.534%.

With `Cc1ccc(CNCC2CCCN2c2cccnn2)s1` (stereo unspecified), the cytotoxicity at 10 µM is -4.38%.

Take `Cc1cnn(CC2CCCCN2C(=O)c2nccnc2N)c1` (stereo unspecified): the cytotoxicity at 10 µM was -3.03%.

For `CCc1nc(C2CCCN(C(=O)c3cccc(Cl)c3)C2)no1` (stereo unspecified), the cytotoxicity at 10 µM was -7.55%.

As for `CCn1c(C)nnc1CN(C)C1CCN(CCOc2ccccc2)C1` (stereo unspecified), the cytotoxicity at 10 µM was found to be 0.796%.

Regarding `CCn1cc(CN2CCCN(C(=O)c3ccoc3C)CC2)cn1`, the cytotoxicity at 10 µM is -6.67%.

For the compound `O=S(=O)(CCN1CCOC(Cn2cccn2)C1)C(F)(F)F` (stereo unspecified), the cytotoxicity at 10 µM stood at 3.78%.

For `Cc1ccccc1NC(=O)c1cncc(C2CCNCC2)n1`, the cytotoxicity at 10 µM amounted to 1.54%.

Regarding `Fc1ccc(C2(CNC3=NCCCN3)CCC2)cc1`, the cytotoxicity at 10 µM was determined as 7.2%.

Take `COC[C@]12COC[C@H]1CN(Cc1ccc3ccccc3n1)C2`: the cytotoxicity at 10 µM amounted to 11.9%.

`Cc1n[nH]c2ncc(CNC3CCN(Cc4ccccn4)CC3)cc12`: the cytotoxicity at 10 µM came out at 7.14%.

With `Cc1noc(C)c1CN1CCN(C)c2ncccc2C1`, the cytotoxicity at 10 µM was -77%.

For `Cc1nc(CN2C[C@@H]3CN(C(=O)C4(C#N)CC4)C[C@@H]3C2=O)cs1`, the cytotoxicity at 10 µM is -70.7%.

For the compound `CN(Cc1cccnc1)C1CC2(CCN(c3ncccn3)CC2)C1`, the cytotoxicity at 10 µM was -3.31%.

For the compound `CCOC[C@@H]1CC[C@H]2[C@H](CCN2Cc2c(C)noc2C)O1`, the cytotoxicity at 10 µM worked out at 10.5%.

On to `COCCC(=O)N1C[C@@H]2CC[C@H]1CN(C1Cc3ccccc3C1)C2`, for which the cytotoxicity at 10 µM is -7.43%.

With `COc1ncccc1CN1CCC2[C@H]1CCN2CCN(C)C` (stereo partly specified), the cytotoxicity at 10 µM was found to be 2.77%.

Regarding `Cc1cc(C(=O)NC2CCC3(CCC(=O)N3)CC2)no1` (stereo unspecified), the cytotoxicity at 10 µM worked out at 4.23%.

Source of the values: ChEMBL document CHEMBL4513216, “Probing the Open Global Health Chemical Diversity Library for Multistage-Active Starting Points for Next-Generation Antimalarials” (ACS Infect Dis, 2020).
